A word on the viability: it is a read-out of living cells in per cent, often relative to untreated cells. As a reminder, the inhibition is the change of the read-out against control, counted positive when it falls.

Each structure is given as a SMILES string. Active and inactive are the calls of the source.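 Rule for the calls, unless noted: active = viability at or under a set limit in both replicates, limit being median viability minus 3 SD (cut at about 48% in these data, passing the limit was not always enough); inconclusive = at or under the limit in just one replicate; inactive = at or above the limit in both replicates.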

Data on 16 compounds can be found in PubChem BioAssay.

The nature of experiment [1]: Her2 expression decrease, cell viability multiplex – SKBR3 breast tumor cells, AlphaScreen, ATP viability, primary screen (AID 461;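 active = Her2 level under about 52% in both replicate screens, with viability over 70% of control, limit read from the data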;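 for Her2 level: lower value means less Her2 protein in the cells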;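 for viability: percent of carrier control wells set as 100% viability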). The note with it: SKBR3 Her2 protein level, 18-24 h, measured here: SKBR3 viability, ATP luminescence, at 10 µM. (In Alpha technology, singlet oxygen from a donor bead excites a nearby acceptor bead.)
For experiment [2], the target named is Receptor tyrosine-protein kinase erbB-2 (Homo sapiens) (UniProt P04626). The description is as above. Particulars: 18-24 h, at 10 µM, stronger effect = lower value.
A short description of experiment [3]: reduced viability of SK-BR-3 breast cancer cells – cell-based, 24 h, human, pilot screen (AID 572;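 active = viability at or below 10% of carrier control in both of two separate runs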;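 note: compound exposure lasted between 18 and 24 h rather than exactly 24 h; 100% = carrier-treated control wells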). Particulars: SK-BR-3 viability, CellTiter-Glo luminescence, at 10 µM, stronger effect = lower value.
The nature of experiment [4]: HUVEC growth inhibition – cell-based, human, primary screen (AID 575;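 active = viability at or below 30% in both replicate assays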;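 note: 100% = median of untreated cell wells with 0.1% DMSO on each plate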). Particulars: HUVEC proliferation, CellTiter-Glo luminescence, 72 h; at 10 µM; stronger effect = lower value. The method, boiled down:
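Timing: 72 h treatment at 37 °C; material: HUVEC primary cells; technique: CellTiter-Glo luminescence measuring cellular ATP; controls: vehicle and MePR control wells; measure: percent of median DMSO-control luminescence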
On the technique in general: ATP-based viability assays read luminescence as a measure of living cells.

Experiment [5] in a line: H69AR cell proliferation blockers – human, duplicate replicates, primary screen (AID 580).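 Note: 100% = mean luminescence of untreated wells and 0% = no signal.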 The note with it: H69AR lung tumor cells viability, ATP luminescence, 72 h; at 10 µM; stronger effect = lower value.
Experiment [6] is described as follows: MRP1 drug-resistance reversers in H69AR cells – cell-based, doxorubicin co-treatment, pilot screen (AID 601;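 active = viability loss from added drug above about 55%, and viability with drug at most 40%, in both replicates, limit read from the data, passing the limit was not always enough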). Particulars: CellTiter-Glo, 72 h, at 10 µM; for differential viability (reversal): stronger effect = higher value.
The nature of experiment [7]: yeast transport mutant growth inhibition pilot in 384-well plates, post-Golgi transport modulator project (AID 636; in the data active = inhibition above about 31%). The note with it: absorbance 615 nm, about 18 h, stronger effect = higher value.
A short description of experiment [8]: growth suppression of yeast trafficking mutant, preliminary HTS, modulators of trafficking downstream of Golgi apparatus project, 1536-format plate, OD 615 nm (AID 637; in the data active = inhibition above about 30%). The note with it: yeast transport mutant growth, absorbance 615 nm, 18 h; stronger effect = higher value.
[9] abbreviates: H69AR cells + 2 uM doxorubicin, measured here: viability with 2 uM doxorubicin, stronger effect = lower value.
Setting [10] is: H69AR cells, compound alone cytotoxicity.

Receptor tyrosine-protein kinase erbB-2 (Homo sapiens), sequence (P04626 whole entry, looked up): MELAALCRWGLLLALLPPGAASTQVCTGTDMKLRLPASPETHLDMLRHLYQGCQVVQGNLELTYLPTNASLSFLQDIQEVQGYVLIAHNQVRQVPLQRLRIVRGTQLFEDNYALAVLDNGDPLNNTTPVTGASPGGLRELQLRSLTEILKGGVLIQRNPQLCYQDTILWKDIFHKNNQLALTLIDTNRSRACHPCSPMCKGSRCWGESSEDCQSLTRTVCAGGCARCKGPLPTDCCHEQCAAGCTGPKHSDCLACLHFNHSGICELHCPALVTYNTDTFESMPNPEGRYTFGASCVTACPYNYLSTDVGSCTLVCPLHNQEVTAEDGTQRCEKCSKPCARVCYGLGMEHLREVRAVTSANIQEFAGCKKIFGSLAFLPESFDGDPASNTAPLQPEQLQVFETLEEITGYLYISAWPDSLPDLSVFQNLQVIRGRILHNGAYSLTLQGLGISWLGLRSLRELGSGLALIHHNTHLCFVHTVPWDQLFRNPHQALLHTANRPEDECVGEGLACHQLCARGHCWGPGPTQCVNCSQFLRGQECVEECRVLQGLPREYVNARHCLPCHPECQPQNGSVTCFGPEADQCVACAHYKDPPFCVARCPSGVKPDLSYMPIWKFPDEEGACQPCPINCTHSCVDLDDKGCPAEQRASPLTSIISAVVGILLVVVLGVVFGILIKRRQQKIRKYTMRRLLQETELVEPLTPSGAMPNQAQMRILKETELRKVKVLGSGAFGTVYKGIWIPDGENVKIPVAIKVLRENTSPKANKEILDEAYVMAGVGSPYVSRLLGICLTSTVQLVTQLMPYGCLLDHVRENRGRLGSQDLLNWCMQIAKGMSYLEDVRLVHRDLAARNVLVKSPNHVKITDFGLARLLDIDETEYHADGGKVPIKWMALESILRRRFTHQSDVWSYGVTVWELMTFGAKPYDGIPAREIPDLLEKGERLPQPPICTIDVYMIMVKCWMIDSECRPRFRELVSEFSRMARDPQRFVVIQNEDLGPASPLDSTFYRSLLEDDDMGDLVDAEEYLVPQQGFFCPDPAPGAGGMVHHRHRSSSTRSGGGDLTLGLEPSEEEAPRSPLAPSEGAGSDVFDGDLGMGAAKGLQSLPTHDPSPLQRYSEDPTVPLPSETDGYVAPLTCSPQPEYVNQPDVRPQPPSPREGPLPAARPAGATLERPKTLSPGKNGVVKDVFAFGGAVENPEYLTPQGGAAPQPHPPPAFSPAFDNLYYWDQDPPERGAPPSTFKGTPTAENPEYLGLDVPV

On to `C=C(C)c1cccc(C(C)(C)NC(=O)Nc2ncccn2)c1`, for which the viability is 97.5% in experiment [1]; 97.5% (inactive) in experiment [3]; 81% (inactive) in experiment [4]; 66.7% (inactive) in experiment [5]; 75.7% in experiment [6] (setting [9]); 66.7% in experiment [6] (setting [10]). For the same compound, the Her2 level in experiment [2] was 107% (inactive). Moreover, the differential viability (reversal) in experiment [6] (H69AR cells + 2 uM doxorubicin) is -9% (inactive). The figures for the inhibition in experiment [7] and in experiment [8] were -4.08% (inactive) and -4.73% (inactive), respectively.
For the compound `O=S(=O)(c1ccccc1)c1nc(-c2ccco2)oc1NCCCN1CCOCC1`, the viability in experiment [1] is 91%; in experiment [3], 91% (inactive); in experiment [4], 84.6% (inactive); in experiment [5] it was 95.4% (inactive); in experiment [6] (setting [9]), 96.8%; in experiment [6] (setting [10]), 95.4%. Besides, the Her2 level in experiment [2] was 100% (inactive). For the same compound, in experiment [6] (H69AR cells + 2 uM doxorubicin), the differential viability (reversal) is -1.43% (inactive). Besides, the inhibition was -1.73% (inactive) in experiment [7] and -3.23% (inactive) in experiment [8].
Take `Cc1cccc(-c2cc3nc4c(c(N5CCC6(CC5)OCCO6)n3n2)CCCC4)c1`: the viability in experiment [1] was 80.5%; in experiment [3], 80.5% (inactive); in experiment [4], 77.8% (inactive); in experiment [5] it was 83.9% (inactive); in experiment [6] (setting [9]), 93%; in experiment [6] (setting [10]), 83.9%. The Her2 level in experiment [2] is 100% (inactive). The differential viability (reversal) in experiment [6] (H69AR cells + 2 uM doxorubicin) was -9.12% (inactive). Moreover, the inhibition is -2.13% (inactive) in experiment [7] and 9.37% (inactive) in experiment [8].
For the compound `N#CC1=C(N)Oc2n[nH]c(-c3ccncc3)c2C1c1ccsc1` (stereo not given), the viability was 88% in experiment [1]; 88% (inactive) in experiment [3]; 113% (inactive) in experiment [4]; 87.7% (inactive) in experiment [5]; 94.2% in experiment [6] (setting [9]); 87.7% in experiment [6] (setting [10]). In addition, the Her2 level in experiment [2] is 95% (inactive). Further, the differential viability (reversal) in experiment [6] (H69AR cells + 2 uM doxorubicin) is -6.48% (inactive). The inhibition in experiment [7] was 0.53% (inactive); in experiment [8] it was -4% (inactive).
In the case of `CCNc1nc(N2CCCCC2)nc(-n2nnc(C(=O)OCC)c2C)n1`, the viability in experiment [1] was 162%; in experiment [3] it was 162% (inactive); in experiment [4], 116% (inactive); in experiment [5] it was 95.7% (inactive); in experiment [6] (setting [9]), 94.3%; in experiment [6] (setting [10]) it was 95.7%. Also, in experiment [2], the Her2 level was 94% (inactive). The differential viability (reversal) in experiment [6] (H69AR cells + 2 uM doxorubicin) was 1.31% (inactive). In addition, the inhibition in experiment [7] is -6.45% (inactive); in experiment [8] it was 4.75% (inactive).
On to `CC1(C)CC(=O)C2=C(C1)OC(N)=C(C#N)C2C1CC=CCC1` (stereo not given), for which the viability in experiment [1] is 108%; in experiment [3] it was 108% (inactive); in experiment [4], 91.4% (inactive); in experiment [5], 81.6% (inactive); in experiment [6] (setting [9]), 69.1%; in experiment [6] (setting [10]), 81.6%. Moreover, the Her2 level in experiment [2] was 93% (inactive). In addition, the differential viability (reversal) in experiment [6] (H69AR cells + 2 uM doxorubicin) is 12.5% (inactive). Further, the inhibition in experiment [7] is -7.53% (inactive); in experiment [8] it was -2.22% (inactive).
As to `Nc1nnc(-c2cn(-c3ccccc3)nc2-c2ccccc2)o1`, the viability in experiment [1] was 73%; in experiment [3], 73% (inactive); in experiment [4], 77.3% (inactive); in experiment [5], 91.2% (inactive); in experiment [6] (setting [9]), 80.5%; in experiment [6] (setting [10]), 91.2%. The Her2 level in experiment [2] is 131% (inactive). Besides, the differential viability (reversal) in experiment [6] (H69AR cells + 2 uM doxorubicin) is 10.7% (inactive). The inhibition in experiment [7] is 2.47% (inactive); in experiment [8], -15.5% (inactive).
Consider `CSc1ccc(Cn2nnc(C(=O)NCc3ccccc3)c2N)cc1`, for which the viability is 96.5% in experiment [1]; 96.5% (inactive) in experiment [3]; 76.4% (inactive) in experiment [4]; 103% (inactive) in experiment [5]; 103% in experiment [6] (setting [9]); 103% in experiment [6] (setting [10]). The Her2 level in experiment [2] was 91.5% (inactive). The differential viability (reversal) in experiment [6] (H69AR cells + 2 uM doxorubicin) is 0.465% (inactive). The inhibition was -1.87% (inactive) in experiment [7] and 0.16% (inactive) in experiment [8].
As for `CC1N=C2c3ccccc3N=C(SCc3cc(=O)n4cc(Cl)ccc4n3)N2C1=O` (stereo not given), the viability was 78.5% in experiment [1]; 78.5% (inactive) in experiment [3]; 79.4% (inactive) in experiment [4]; 76.1% (inactive) in experiment [5]; 85.6% in experiment [6] (setting [9]); 76.1% in experiment [6] (setting [10]). Further, the Her2 level in experiment [2] is 92.5% (inactive). Besides, the differential viability (reversal) in experiment [6] (H69AR cells + 2 uM doxorubicin) was -9.46% (inactive). Also, the inhibition in experiment [7] was -4.87% (inactive); in experiment [8] it was -0.48% (inactive).
With `CCOC(=O)c1ccc(S(=O)(=O)Nc2cc(C(C)(C)C)no2)cc1`, the viability was 92% in experiment [1]; 92% (inactive) in experiment [3]; 112% (inactive) in experiment [4]; 101% (inactive) in experiment [5]; 103% in experiment [6] (setting [9]); 101% in experiment [6] (setting [10]). Further, the Her2 level in experiment [2] was 97% (inactive). Moreover, the differential viability (reversal) in experiment [6] (H69AR cells + 2 uM doxorubicin) was -2.06% (inactive). In addition, the results for the inhibition in experiment [7] and in experiment [8] were -3.25% (inactive) and -3.81% (inactive), respectively.
On to `COc1ccc(-c2cc(C(=O)NCCc3ccccc3)no2)cc1OC`, for which the viability in experiment [1] was 102%; in experiment [3], 102% (inactive); in experiment [4], 92.3% (inactive); in experiment [5], 89.9% (inactive); in experiment [6] (setting [9]), 86.6%; in experiment [6] (setting [10]), 89.9%. Further, the Her2 level in experiment [2] is 85.5% (inactive). Besides, the differential viability (reversal) in experiment [6] (H69AR cells + 2 uM doxorubicin) was 3.29% (inactive). The inhibition was -4.19% (inactive) in experiment [7] and -12.7% (inactive) in experiment [8].
`COc1ccc(CCNC(=O)c2ccncc2)cc1OC`: the viability in experiment [1] is 107%; in experiment [3], 107% (inactive); in experiment [4] it was 96.3% (inactive); in experiment [5] it was 97.5% (inactive); in experiment [6] (setting [9]) it was 85.3%; in experiment [6] (setting [10]), 97.5%. In addition, the Her2 level in experiment [2] is 110% (inactive). Also, in experiment [6] (H69AR cells + 2 uM doxorubicin), the differential viability (reversal) was 12.2% (inactive). For the same compound, the inhibition in experiment [7] is -6.27% (inactive); in experiment [8] it was -3.71% (inactive).
For `O=C(c1cccn2c(=O)c3cc(Cl)ccc3nc12)N1CCOCC1`, the viability in experiment [1] was 95.5%; in experiment [3], 95.5% (inactive); in experiment [4], 98% (inactive); in experiment [5], 116% (inactive); in experiment [6] (setting [9]), 96%; in experiment [6] (setting [10]), 116%. In experiment [2], the Her2 level is 104% (inactive). In addition, the differential viability (reversal) in experiment [6] (H69AR cells + 2 uM doxorubicin) is 20.2% (inactive). The figures for the inhibition in experiment [7] and in experiment [8] were -3.2% (inactive) and -5.32% (inactive), respectively.
With `O=C(O)c1cccc(CN2C(=O)SC(Nc3ccccc3)C2=O)c1` (stereo not given), the viability in experiment [1] was 110%; in experiment [3], 110% (inactive); in experiment [4], 83% (inactive); in experiment [5], 103% (inactive); in experiment [6] (setting [9]) it was 94%; in experiment [6] (setting [10]), 103%. Also, in experiment [2], the Her2 level was 89% (inactive). Further, in experiment [6] (H69AR cells + 2 uM doxorubicin), the differential viability (reversal) was 8.78% (inactive). For the same compound, the values for the inhibition in experiment [7] and in experiment [8] were -4.8% (inactive) and 2.95% (inactive), respectively.
Regarding `O=C(CSc1nnc(-c2ccco2)c(-c2ccco2)n1)Nc1ccccc1`, the viability in experiment [1] was 102%; in experiment [3] it was 102% (inactive); in experiment [4], 89.2% (inactive); in experiment [5], 77.6% (inactive); in experiment [6] (setting [9]) it was 89.8%; in experiment [6] (setting [10]), 77.6%. For the same compound, the Her2 level in experiment [2] was 64% (inactive). The differential viability (reversal) in experiment [6] (H69AR cells + 2 uM doxorubicin) is -12.2% (inactive). The results for the inhibition in experiment [7] and in experiment [8] were 2.63% (inactive) and 9.03% (inactive), respectively.
Regarding `COC(=O)c1cc(NS(=O)(=O)c2ccc3c(c2)CCC(=O)N3)cc(C(=O)OC)c1`, the viability in experiment [1] is 112%; in experiment [3], 112% (inactive); in experiment [4], 94.2% (inactive); in experiment [5], 96.5% (inactive); in experiment [6] (setting [9]) it was 95%; in experiment [6] (setting [10]), 96.5%. The Her2 level in experiment [2] was 86% (inactive). Further, the differential viability (reversal) in experiment [6] (H69AR cells + 2 uM doxorubicin) is 1.56% (inactive). The values for the inhibition in experiment [7] and in experiment [8] were 0% (inactive) and -2.86% (inactive), respectively.
